Laboratory results reported in publication PMC5470083 (Molecular imaging, 2016).
pKd, pKi: −log10 of the molar value. Where two headings read alike, the source gives them in different places.

How the values were obtained:
PHF tau = PHF tau (Homo sapiens, UniProt P10636); format: binding
Aβ = Aβ (Homo sapiens, UniProt P05067); assay: In vitro autoradiography binding inhibition of [11C]PiB on human AD brain slices; details: for % Block ± SD of tracer binding: 1 µmol/L compound, tracer 13 nmol/L [11C]PiB, human AD slices, n = 3
amyloid plaques = amyloid plaques (Homo sapiens, UniProt P05067); format: binding
[1] = Plasma radiometabolite analysis; format: in vivo, mouse; details: normal mice
Method in brief: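 NMRI mice under isoflurane (2.5% in O2) received about 3.7 MBq of 18F-labelled tracer via a lateral tail vein. They were decapitated at 2, 10, 30 or 60 min PI (n = 3/time point). EDTA blood was kept on ice and spun at 2330 ×g for 10 min. Plasma (0.5 mL) was spiked with 10 µg authentic unlabelled compound and run on C18 HPLC. Fractions were γ-counted for % intact tracer, reported as mean ± SD.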

[2] = Perfused brain radiometabolite analysis; format: in vivo, mouse; details: normal mice
NFTs = details: autoradiography on human AD brain tissue sections; ref [8],[11]; cited from earlier work
tau (NFTs) [3] = biological target: T1, tau (NFTs) (Homo sapiens, UniProt P10636); format: binding; details: 1 µmol/L compound, human AD slices, n = 3
Target sequence in this assay (P10636 623-708 limits assumed): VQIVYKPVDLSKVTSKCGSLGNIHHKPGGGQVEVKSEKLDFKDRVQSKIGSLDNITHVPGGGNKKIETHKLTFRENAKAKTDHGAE

tau (NFTs) [4] = biological target: T1, tau (NFTs); format: binding
Target sequence in this assay (P10636 623-695 limits assumed): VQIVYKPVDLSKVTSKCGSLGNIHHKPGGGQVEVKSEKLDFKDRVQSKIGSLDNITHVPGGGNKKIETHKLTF

[5] = Biodistribution in normal NMRI mice; format: in vivo, mouse; details: for %ID/g Blood / %ID/g Bone / %ID/g Brain / %ID/g Cerebellum / %ID/g Cerebrum / %ID/g Heart / %ID/g Kidneys / %ID/g Liver / %ID/g Lungs / %ID/g Muscle / %ID/g Pancreas / %ID/g Spleen: iv
Method in brief: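 Healthy male NMRI mice (30-40 g) under 2.5% isoflurane in O2 received about 0.9 MBq of 18F-labelled tracer by tail vein. They were decapitated at 2, 10, 30 and 60 min PI (n = 4/time point). Blood and organs were weighed and γ-counted. Blood, bone and muscle were taken as 7%, 12% and 40% of body mass. Blood clearance was calculated as the 2 min to 60 min activity ratio.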

[6] = read-out: % Block ± SD of tracer binding
[7] = read-out: Inhibition of [11C]PiB binding, summary statements

amyloid plaques, sequence (P05067 672-711 limits assumed): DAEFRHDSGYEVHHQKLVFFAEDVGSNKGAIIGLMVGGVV
Aβ, sequence (P05067 672-711 limits assumed): as above
PHF tau, sequence (P10636 623-695 limits assumed): as the sequence (P10636 623-695 limits assumed) above

## COC(=O)c1ccc(-c2ccc3c(c2)[nH]c2ccncc23)cn1 [TAU8, Methyl 5-{5H-pyrido[4,3-b]indol-7-yl}pyridine-2-carboxylate]
PHF tau
  pKi: < 5.40
Aβ; [6]
  inhibition at 1 µM: 0%
Amyloid plaques
  pKi: < 5.36

## COc1ccc(CCN2CCC(Nc3nc4ccccc4n3Cc3ccc(F)cc3)CC2)cc1 [Astemizole]
PHF tau
  pKi: < 5.40
Amyloid plaques
  pKi: < 5.36

## COc1ccc(-c2csc(NN=Cc3ccccc3)n2)cc1 [TAU4, 1-Benzylidene-2-(4-(4-methoxyphenyl)thiazol-2-yl)hydrazine]
PHF tau
  pKi: < 5.40
Amyloid plaques
  pKi: < 5.36

## COc1ccc(-c2csc(NN=Cc3ccccn3)n2)cc1 [TAU5, 2-(4-(4-Methoxyphenyl)thiazol-2-yl)-1-((pyridin-2-yl)methylene)hydrazine]
PHF tau
  pKi: < 5.40
Amyloid plaques
  pKi: < 5.36

## Cc1c(OCC(F)(F)F)ccnc1C[S+]([O-])c1nc2ccccc2[nH]1 (stereo not shown) [Lansoprazole]
PHF tau
  pKi: < 5.40
Amyloid plaques
  pKi: < 5.36

## [11CH3]Nc1ccc(-c2nc3ccc(O)cc3s2)cc1 [PiB, 2-[4-([^11C]methylamino)phenyl]benzothiazol-6-ol]
PHF tau
  pKi: 6.89
Aβ
  % Block ± SD of tracer binding: 57 ± 0.0%

## COc1ccc(-c2ccc3c(c2)[nH]c2ccncc23)cn1 [TAU6, 2-Methoxy-5-{5H-pyrido[4,3-b]indol-7-yl}pyridine]
PHF tau
  pKi: < 5.40
Aβ; [6]
  inhibition at 1 µM: 0%
Aβ; [7]
  inhibition at 1 µM: < 17%
Amyloid plaques
  pKi: < 5.36

## [18F]c1ccc(-c2ccc3c(c2)[nH]c2ccncc23)cn1 [T807, 7-[6-[^18F]fluoropyridin-3-yl]-5H-pyrido-[4,3-b]indole]
[1]; 2 min after injection, n = 3
  Mean % ± SD of intact tracer, plasma: 99 ± 1%
[1]; 2 min after injection, n = 3, listed as [^18F]T807
  Mean % ± SD of intact tracer, plasma: 99%
[1]; 10 min after injection, n = 3
  Mean % ± SD of intact tracer, plasma: 84 ± 5%
[1]; 30 min after injection, n = 3
  Mean % ± SD of intact tracer, plasma: 60 ± 14%
[1]; 30 min after injection, n = 3, listed as [^18F]T807
  Mean % ± SD of intact tracer, plasma: 60%
[1]; 60 min after injection, n = 3
  Mean % ± SD of intact tracer, plasma: 45 ± 4%
PHF tau
  pKi: 8.96
Aβ
  % Block ± SD of tracer binding: 11 ± 0.1%
Aβ; [6]
  inhibition at 1 µM: 11%
Aβ; [7]
  inhibition at 1 µM: < 17%
[2]; 10 min after injection, n = 3
  Mean % ± SD of intact tracer, perfused brain: 100 ± 0%
[2]; 10 min after injection, n = 3, listed as [^18F]T807
  Mean % ± SD of intact tracer, perfused brain: ~100%
[2]; 60 min after injection, n = 3
  Mean % ± SD of intact tracer, perfused brain: 99 ± 1%
[2]; 60 min after injection, n = 3, listed as [^18F]T807
  Mean % ± SD of intact tracer, perfused brain: ~100%
NFTs
  pKd: 7.82
  fold higher binding affinity for NFTs over Aβ: 25 fold
Tau (NFTs) [3]; tracer 7 nmol/L [18F]T808
  % Block ± SD of tracer binding: 94 ± 0.0%
Tau (NFTs) [4]; 1 µmol/L compound, tracer 28 nmol/L [18F]T807, human AD slices, n = 3
  % Block ± SD of tracer binding: 88 ± 0.0%
Tau (NFTs) [4]; [6]
  inhibition at 1 µM: 88%
[5]; blood, 2 min PI
  %ID/g Blood: 1.5 ± 0.2 %ID/g
[5]; blood, 2 min to 60 min activity ratio
  2/60 min activity ratio Blood (clearance from blood): 2.5
[5]; blood, 10 min PI
  %ID/g Blood: 0.7 ± 0.0 %ID/g
[5]; blood, 30 min PI
  %ID/g Blood: 0.7 ± 0.1 %ID/g
[5]; blood, 60 min PI
  %ID/g Blood: 0.6 ± 0.1 %ID/g
[5]; 2 min PI
  %ID/g Bone: 0.1 ± 0.1 %ID/g
  %ID/g Cerebellum: 8.5 ± 1.4 %ID/g
  %ID/g Cerebrum: 7.2 ± 1.0 %ID/g
  %ID/g Heart: 6.8 ± 0.9 %ID/g
  %ID/g Kidneys: 35.9 ± 6.2 %ID/g
  %ID/g Liver: 12.6 ± 2.4 %ID/g
  %ID/g Lungs: 25.1 ± 11.9 %ID/g
  %ID/g Muscle: 3.0 ± 1.8 %ID/g
  %ID/g Pancreas: 4.1 ± 2.2 %ID/g
  %ID/g Spleen: 15.7 ± 5.1 %ID/g
[5]; 10 min PI
  %ID/g Bone: 1.4 ± 0.2 %ID/g
  %ID/g Cerebellum: 2.4 ± 0.5 %ID/g
  %ID/g Cerebrum: 2.6 ± 0.5 %ID/g
  %ID/g Heart: 2.1 ± 0.3 %ID/g
  %ID/g Kidneys: 25.6 ± 3.0 %ID/g
  %ID/g Liver: 14.6 ± 1.0 %ID/g
  %ID/g Lungs: 4.2 ± 1.8 %ID/g
  %ID/g Muscle: 1.4 ± 0.3 %ID/g
  %ID/g Pancreas: 4.7 ± 0.7 %ID/g
  %ID/g Spleen: 13.8 ± 12.5 %ID/g
[5]; 60 min PI
  %ID/g Bone: 0.1 ± 0.0 %ID/g
  %ID/g Cerebellum: 0.4 ± 0.2 %ID/g
  %ID/g Cerebrum: 0.4 ± 0.2 %ID/g
  %ID/g Heart: 1.0 ± 0.1 %ID/g
  %ID/g Kidneys: 13.0 ± 2.6 %ID/g
  %ID/g Liver: 18.1 ± 2.2 %ID/g
  %ID/g Lungs: 2.1 ± 0.7 %ID/g
  %ID/g Muscle: 0.5 ± 0.1 %ID/g
  %ID/g Pancreas: 1.5 ± 0.6 %ID/g
  %ID/g Spleen: 3.1 ± 1.7 %ID/g
[5]; brain, 2 min PI
  %ID/g Brain: 7.5 ± 1.1 %ID/g
[5]; brain, 2 min to 60 min activity ratio
  2/60 min activity ratio Brain: 18.3
[5]; brain, 10 min PI
  %ID/g Brain: 2.6 ± 0.5 %ID/g
[5]; brain, 30 min PI
  %ID/g Brain: 0.8 ± 0.4 %ID/g
[5]; brain, 60 min PI
  %ID/g Brain: 0.4 ± 0.2 %ID/g
[5]; 30 min PI
  %ID/g Cerebellum: 0.8 ± 0.4 %ID/g
  %ID/g Cerebrum: 0.8 ± 0.4 %ID/g
  %ID/g Heart: 1.3 ± 0.3 %ID/g
  %ID/g Kidneys: 15.8 ± 5.0 %ID/g
  %ID/g Liver: 20.7 ± 1.8 %ID/g
  %ID/g Lungs: 3.9 ± 1.2 %ID/g
  %ID/g Muscle: 0.6 ± 0.1 %ID/g
  %ID/g Pancreas: 2.1 ± 0.8 %ID/g
  %ID/g Spleen: 3.8 ± 1.3 %ID/g
Amyloid plaques
  pKi: 6.61

## COc1ccc(-c2ccc3c(c2)[nH]c2ccncc23)cc1 [TAU7, 7-(4-Methoxyphenyl)-5H-pyrido[4,3-b]indole]
PHF tau
  pKi: 7.85
Aβ; [6]
  inhibition at 1 µM: 0%
Amyloid plaques
  pKi: 8.31

## 2-[4-(4-Fluorophenyl)phenyl]-1,3-benzothiazole [TAU3]
Tau (NFTs) [3]; tracer 10 nmol/L [18F]T808
  % Block ± SD of tracer binding: 29 ± 0.1%

## Methyl 2-(4-nitrophenyl)benzo[d]thiazole-6-carboxylate [TAU2]
Tau (NFTs) [3]; tracer 10 nmol/L [18F]T808
  % Block ± SD of tracer binding: 48 ± 0.0%
